{"data": "Published values pooled from the literature", "target": "Focal adhesion kinase 1 (PTK2, Homo sapiens, UniProt Q05397)", "note": "Lines come from different studies, so protocols differ."}
{"Compound": "Cn1cncc1[C@](O)(COc1ccc(C#N)cc1-c1ccc(OC(F)(F)F)cc1)c1ccc(C#N)cc1", "read-out": "cell-free assay", "technique": "competition with immobilised ligand", "concentration": "1 µM", "quantity": "remaining binding", "result": "77%"}
{"Compound": "CC(C)(C)c1cc(C=C(C#N)C#N)cc(Br)c1O", "read-out": "enzyme activity", "mode": "inhibitor", "concentration": "0.5 µM", "quantity": "remaining activity", "result": "107%"}
{"Compound": "Cn1cc(-c2cc(F)cc(N3CCn4c(cc5c4CCCC5)C3=O)c2CO)cc(Nc2ccc(N3CCN(C4COC4)CC3)cn2)c1=O", "read-out": "enzyme activity", "mode": "inhibitor", "concentration": "0.1 µM", "quantity": "inhibition", "result": "18%"}
{"Compound": "Nc1ncc(-c2nc(N3CCOCC3)nc(N3CCOCC3)n2)c(C(F)F)n1", "read-out": "binding", "technique": "competition with immobilised ligand", "concentration": "10 µM", "quantity": "remaining binding", "result": "100%"}
{"Compound": "C#Cc1n[nH]c2c(-c3cn(C(C)c4ccccn4)c(=O)[nH]c3=O)cc(F)cc12 (stereo not shown)", "read-out": "enzyme activity", "mode": "inhibitor", "concentration": "1 µM", "quantity": "inhibition", "result": "5.6%"}
{"Compound": "Cn1cc(-c2cccc(N3CCc4c(sc5c4CC(C)(C)C5)C3=O)c2CO)cc(Nc2ccncn2)c1=O", "read-out": "enzyme activity", "mode": "inhibitor", "concentration": "1 µM", "quantity": "inhibition", "result": "3%"}
{"Compound": "N#CC1(c2ccccn2)CCN(Cc2cc(C(=O)O)c(=O)n3ccccc23)CC1", "read-out": "cell-free assay", "technique": "competition with immobilised ligand", "concentration": "1 µM", "quantity": "remaining binding", "result": "100%"}
{"Compound": "Cc1nn(C)cc1-c1nc2c(N3CCN(Cc4ccc(Cl)cc4)CC3)c(Cl)cnc2[nH]1", "read-out": "binding", "technique": "competition with immobilised ligand", "concentration": "1 µM", "quantity": "remaining binding", "result": "95%"}
{"Compound": "O=c1[nH]c2ccccc2n1C1CCN(Cc2ccc(-c3[nH]c4cc5ncnc5cc4nc3-c3ccccc3)cc2)CC1", "read-out": "cell-free assay", "concentration": "0.5 µM", "quantity": "remaining signal", "result": "108%"}
{"Compound": "COc1ncccc1-c1cnn2ccc(N3CCN(C(=O)OC(C)C)CC3)nc12", "read-out": "binding", "technique": "competition with immobilised ligand", "concentration": "1 µM", "quantity": "remaining binding", "result": "97%"}
